Bioassay records deposited in PubChem BioAssay by several laboratories.
CYP2C19 activ – increases human CYP2C19 enzyme activity; recombinant CYP2C19, luciferin-H EGE luminescence; active compounds read high; 0 = fully inhibited enzyme, 1 = untreated enzyme; P33261; activation factor at 5 µM; 96,000 tested, under 10 active;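 active = activation factor of at least 2 at 5 µM in the primary screen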
Target sequence (P33261 whole entry, looked up): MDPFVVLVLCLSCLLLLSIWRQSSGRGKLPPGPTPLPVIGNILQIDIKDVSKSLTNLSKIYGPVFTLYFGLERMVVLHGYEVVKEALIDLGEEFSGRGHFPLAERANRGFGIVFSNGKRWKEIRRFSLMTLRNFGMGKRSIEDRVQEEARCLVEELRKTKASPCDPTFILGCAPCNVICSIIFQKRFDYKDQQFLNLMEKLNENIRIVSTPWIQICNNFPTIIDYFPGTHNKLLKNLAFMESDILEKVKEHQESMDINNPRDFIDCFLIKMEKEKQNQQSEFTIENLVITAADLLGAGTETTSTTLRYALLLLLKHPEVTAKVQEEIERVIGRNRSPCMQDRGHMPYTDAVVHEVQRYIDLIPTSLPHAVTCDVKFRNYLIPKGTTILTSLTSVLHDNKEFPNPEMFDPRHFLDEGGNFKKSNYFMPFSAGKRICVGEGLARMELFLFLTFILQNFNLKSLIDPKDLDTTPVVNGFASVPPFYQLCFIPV
CYP2C9 inhib – blocks human cytochrome P450 2C9. CYP2C9 Supersomes, luciferin-H conversion, luminescence. inhibition, % at 5 µM. hit rate 20% among 96,000. AID 777;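 active = blocking of liver enzyme CYP2C9 beyond about 50% at 5 µM, limit read from the data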
CYP2C9 activ – CYP2C9 (human) activation. P11712. recombinant CYP2C9, luciferin-H conversion, luminescence; active compounds read high; factor 1 = untreated enzyme, 0 = blocked. activation factor at 5 µM. hit rate 1.4% among 96,000. AID 1024;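 active = activation factor of 2 or more for CYP2C9 at a 5 µM dose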
CYP2C19 inh – blocks human cytochrome P450 2C19; hit rate 21% among 96,000; inhibition, % at 5 µM; P33261; CYP2C19 Supersomes, luciferin-H EGE luminescence, 30 min;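 active = CYP2C19 inhibition above a set limit at 5 µM in the primary screen, cut at about 50% in these data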
E coli WT exp – growth inhibitors of E. coli BW25113 wild type. OD600 absorbance. growth inhibition, % at 100 µM. hit rate 0.15% among 98,000. AID 710;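 active = growth inhibition above about 50% at one test dose, limit read from the data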;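 also: growth measured after 20 h incubation at 37 °C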
tolC growth inh – E. coli tolC mutant growth inhibition. hit rate 2.2% among 65,000. E. coli BW25113 tolC mutant growth, OD615. AID 573. growth inhibition, % at 10 µM (by protocol);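 active = growth inhibition at or above a cutoff equal to the mean over every tested compound plus 3 SD, cut at about 60% in these data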;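 also: growth measured after 20 h incubation at 37 °C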
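Assay system: tolC-deleted E. coli BW25113. Medium: kanamycin-containing LB broth (50 µg/mL). Dosing: 10 µM final, single dose. Timing: bacterial growth with compound for 20 h at 37 °C. Detection: A615 absorbance measurement. Read-out basis: growth inhibition in percent.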
Large screens that a line does not name were inactive. Hits are enriched below; roughly 29% of the tested compounds scored in any of these assays.

CCN(CC)C(=O)CSc1nnc(CCCCCNC(=O)OC(C)(C)C)o1	none
S=c1[nH]nc(-c2ccccc2)n1C1C=CCCC1 (stereo not given)	CYP2C19 inh 68
CC(=O)NCCn1c(SCC(=O)c2ccccc2)nc2ccccc2c1=O	CYP2C9 inhib 55, CYP2C19 inh 71
Cn1c(COc2ccccc2)nnc1SCc1nc2ccccc2[nH]1	none
CCOC(=O)c1c(NC(=O)c2ccoc2C)sc(C(=O)N(C)C)c1C	CYP2C9 inhib 83, CYP2C19 inh 57 (no result: tolC growth inh)
N=c1c2c(ncn1CCN1CCOCC1)Oc1ccc3ccccc3c1C2c1ccccc1 (stereo not given)	none (no result: tolC growth inh)
Cc1cc(C(=O)NCCCN2CCCC2=O)no1	none
O=c1cc(O)n(-c2ccc(F)cc2)c(=S)[nH]1	none (no result: tolC growth inh)
Cc1ccc(NC(=O)CS(=O)CC(=O)N(CC(=O)NC2CCCC2)c2cccc(C)c2C)cc1 (stereo not given)	none
CCn1cc(-c2nnnn2-c2ccc(Cl)cc2)c(=O)c2ccccc21	none (no result: tolC growth inh)
COc1cc2cc(C(c3nnnn3C3CCCC3)N(C)C3CCCCC3)c(=O)[nH]c2cc1OC (stereo not given)	none (no result: CYP2C19 activ, CYP2C9 inhib, CYP2C9 activ, CYP2C19 inh)
CCN(CC)S(=O)(=O)c1cc(C(=O)NC2=NCCS2)ccc1Cl	none (no result: tolC growth inh)
COc1ccc(-c2nnc(-c3cc4c(ccc5ccccc54)oc3=O)o2)cc1	CYP2C9 inhib 56, CYP2C19 inh 68 (no result: tolC growth inh)
CCOC(=O)C1=C(C)NC(=O)NC1c1ccco1 (stereo not given)	none
CCOC(=O)Cn1c(CN2CCN(c3cccc(Cl)c3)CC2)nc2c1c(=O)[nH]c(=O)n2C	none (no result: CYP2C19 activ, CYP2C9 inhib, CYP2C9 activ, CYP2C19 inh)
COc1cccc(Cn2cnc3c(NS(=O)(=O)c4cccc(Cl)c4Cl)c(C)c(C)cc32)c1	CYP2C9 inhib 96, CYP2C19 inh 84 (no result: tolC growth inh)
O=C(OC(C(=O)NC1CCCCC1)c1ccccn1)c1cccs1 (stereo not given)	none (no result: tolC growth inh)
CCCC(=O)n1nc(-c2ccco2)nc1N	none (no result: tolC growth inh)
Cc1ccc(C)c(N2CCN(C(=O)c3cc(S(=O)(=O)N4CCOCC4)ccc3F)CC2)c1	none (no result: CYP2C19 activ, CYP2C9 inhib, CYP2C9 activ, CYP2C19 inh, E coli WT exp)
NS(=O)(=O)c1ccc(Nc2nc(-c3ccc(O)cc3O)cs2)cc1	CYP2C9 inhib 68, CYP2C19 inh 79 (no result: tolC growth inh)
CC1Cc2ccccc2N1C(=O)CSc1ncccc1C(=O)O (stereo not given)	none (no result: E coli WT exp)
COC(=O)NCC12CC3CC(C1)CC(CNC(=O)OC)(C3)C2	none
COc1ccc(NC(=O)CSc2nccn2-c2ccccc2)c(OC)c1	CYP2C19 inh 95.1
Cc1ccc(S(=O)(=O)N2CCc3ccccc3C2CN2C(=O)c3ccccc3C2=O)cc1 (stereo not given)	CYP2C19 inh 71 (no result: tolC growth inh)
C/C(N)=C(/C#N)C(=O)CSc1nnc(Nc2ccccc2C)s1	CYP2C19 inh 60 (no result: tolC growth inh)
CCCCN1CNC(=S)N(c2cc(C)ccc2C)C1	CYP2C19 inh 72 (no result: tolC growth inh)
O=c1[nH]c(CSc2nnc(NCCCN3CCOCC3)s2)nc2cc(Cl)ccc12	none
COc1ccc(CCNS(=O)(=O)c2ccc3c(c2)oc(=O)n3C)cc1OC	none (no result: CYP2C19 activ, CYP2C9 inhib, CYP2C9 activ, CYP2C19 inh)
Clc1ccc(-c2nnc(SCc3ccon3)o2)c(Cl)c1	CYP2C9 inhib 61.9, CYP2C19 inh 96.7
COC(=O)CSC1=C(C#N)C(c2ccc(C)cc2)C2=C(CCCC2=O)N1 (stereo not given)	none
O=S(Cc1ccccc1)CC(O)(c1ccc(Cl)cc1)c1ccc(Cl)cc1 (stereo not given)	CYP2C19 inh 85 (no result: tolC growth inh)
CN1c2ccsc2C(O)=C(C(=S)Nc2ccccc2)S1(=O)=O	CYP2C9 inhib 78 (no result: tolC growth inh)
CCOc1ccc(NS(=O)(=O)c2ccc3c(c2)CCN3C(=O)CCC(=O)O)cc1	none
Cn1c(=O)c2c(nc(CN3CCOCC3)n2CC(O)CO)n(C)c1=O (stereo not given)	none
COC(=O)c1ccccc1NC(=O)CSc1ccccc1	CYP2C19 inh 95
Cn1c(=O)n(CCc2ccccc2)c(=O)c2c1nc1n2CCCN1c1ccc(F)cc1	none (no result: CYP2C19 activ, CYP2C9 inhib, CYP2C9 activ, CYP2C19 inh, E coli WT exp)
CC(C)c1ccc(NC(=O)C2CCCN(S(=O)(=O)c3cnc[nH]3)C2)cc1 (stereo not given)	CYP2C9 inhib 62, CYP2C19 inh 62
O=c1c2ccc(-c3nnc4n3-c3ccccc3SC4)cc2nc2n1CCCCC2	none (no result: CYP2C19 activ, CYP2C9 inhib, CYP2C9 activ, CYP2C19 inh, E coli WT exp)
COC(=O)c1ccc2c(=O)n(CCCCCC(=O)NCc3ccc4c(c3)OCO4)c(=O)[nH]c2c1	CYP2C9 inhib 51.9 (no result: tolC growth inh)
COc1ccccc1Nc1nc(-c2sc(NC(=O)CC(C)C)nc2C)cs1	CYP2C9 inhib 54.0 (no result: tolC growth inh)
CCOc1cc(S(=O)(=O)N2CCCCCC2)ccc1F	CYP2C19 inh 87.3 (no result: tolC growth inh)
CC1Cc2nc(SCC(N)=O)n(C)c(=O)c2S1 (stereo not given)	none
Cc1ccc(Nc2nc(N)nc(CN3CCN(Cc4ccc5c(c4)OCO5)CC3)n2)c(C)c1	CYP2C19 inh 51.5
COc1ccccc1NC(=O)Nc1ccnn1C1CCCCC1	CYP2C19 inh 56.2
O=C(Nc1ccccc1C(=O)O)c1cncc(Br)c1	CYP2C9 inhib 60 (no result: tolC growth inh)
Cc1ccc(-c2cc(C(=O)NCc3cnn(C)c3C)c3cc(Br)ccc3n2)cc1	CYP2C9 inhib 63 (no result: tolC growth inh)
CC(C)(C)C1CCc2c(sc(NC(=O)c3cc(C4CC4)on3)c2C#N)C1 (stereo not given)	CYP2C9 inhib 72.7
CCC(=O)Nc1ccc(S(=O)(=O)Nc2cccc(C)c2)cc1OC	CYP2C19 inh 71
Cc1ccc(S(=O)(=O)Nc2ccc3nc(-c4cccn4C)[nH]c3c2)cc1	CYP2C9 inhib 100, CYP2C19 inh 100
CCOCCCNS(=O)(=O)c1ccc2c(c1)OCCO2	none
O=C1C2C3C=CC(C3)C2C(=O)N1/N=C/c1cc(Br)cc([N+](=O)[O-])c1O (stereo not given)	none (no result: tolC growth inh)
Nc1nonc1-c1noc(COc2ccccc2Cl)n1	CYP2C19 inh 86.3
Cc1ccc(C(c2nnnn2C2CCCCC2)N(C)C2CCCCC2)cc1 (stereo not given)	none (no result: tolC growth inh)
CC(=O)c1cc2c(cc1NS(=O)(=O)c1ccccc1)OCO2	CYP2C9 activ 2.8, CYP2C19 inh 88 (no result: tolC growth inh)
CCn1cc(C2=NOC(C(=O)Nc3cc(OC)c(Cl)cc3OC)C2)c(C)n1 (stereo not given)	none
CCOC(=O)Cn1nc(-c2ccccc2)ccc1=O	none
Cc1ccc(S(=O)(=O)CCc2nnc(NC(=O)COc3cccc(C)c3)s2)cc1	none (no result: tolC growth inh)
Cc1nnc2sc(-c3ccc(NC(=O)c4ccc(-c5ccc(Cl)cc5Cl)o4)cc3)nn12	none (no result: CYP2C19 activ, CYP2C9 inhib, CYP2C9 activ, CYP2C19 inh, E coli WT exp)
CC(C)(C)n1nnnc1C(c1cccs1)N(Cc1ccccc1)Cc1ccco1 (stereo not given)	CYP2C9 inhib 53
Cc1c(NC(=O)CN2C(=O)c3cccc4cccc2c34)c(=O)n(-c2ccccc2)n1C	none
O=C1CC(=O)N(CCc2ccc(F)cc2)C(=O)N1	none (no result: tolC growth inh)
Cc1ccnc(NS(=O)(=O)c2cccs2)c1	none
Cn1c(SCc2ccccc2F)nnc1-c1cnccn1	CYP2C19 inh 62
Cc1ccc(-n2nnnc2SCC(=O)N2c3ccccc3NC(=O)C2(C)C)cc1	none
